According to ChEMBL document CHEMBL1148781, “Phenylimidazole derivatives of 4-pyridone as dual inhibitors of bacterial enoyl-acyl carrier protein reductases FabI and FabK” (J Med Chem, 2007):
Values after ≈ are worked out from the molar mass of the structure shown.

What was measured:
Streptococcus pneumoniae = test: Antibacterial activity against Streptococcus pneumoniae KU197; type: functional
Procedure, shortened: (§1)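 Broth microdilution per NCCLS M7-A6; MIC taken as lowest concentration preventing visible growth. Strains: S. aureus ATCC29213 and S. pneumoniae KU197 (PRSP).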

[1] = Inhibition of Escherichia coli FabI
Procedure, shortened: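 His-tagged E. coli FabI (gene from E. coli DH5α, expressed in E. coli TOP10 with arabinose induction, Ni-NTA purified) at 50 µg/mL in 100 mM sodium phosphate pH 7.4 with 0.25 mM crotonoyl-CoA and 0.4 mM NADH. Reaction started by enzyme addition; NADH consumption followed at 340 nm for 10 min at room temperature; IC50 = concentration halving activity.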

K562 = test: Cytotoxicity against human K562 cells; type: functional, cell-based
Staphylococcus aureus = test: Antibacterial activity against Staphylococcus aureus ATCC 29213; type: functional; procedure, shortened: as §1
[2] = target: T1, Enoyl-(Acyl-carrier-protein) reductase (Streptococcus pneumoniae, UniProt Q9FBC5); test: Inhibition of Streptococcus pneumoniae FabK
T1 sequence (Q9FBC5 whole entry): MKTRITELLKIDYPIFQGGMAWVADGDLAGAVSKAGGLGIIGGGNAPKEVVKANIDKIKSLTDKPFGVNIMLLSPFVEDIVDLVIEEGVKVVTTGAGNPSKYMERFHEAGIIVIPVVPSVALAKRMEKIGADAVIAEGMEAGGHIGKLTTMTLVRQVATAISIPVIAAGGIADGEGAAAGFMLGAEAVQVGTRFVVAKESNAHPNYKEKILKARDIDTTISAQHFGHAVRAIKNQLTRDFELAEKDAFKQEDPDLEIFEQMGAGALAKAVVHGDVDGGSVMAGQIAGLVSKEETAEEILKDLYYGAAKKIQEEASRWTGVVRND
Procedure, shortened: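 C-terminal His-tagged FabK from S. pneumoniae R6, expressed in E. coli BL21(DE3) with 1 mM IPTG, Ni-NTA purified, used at 2 µg/mL. Buffer 100 mM MES pH 7.0, 100 mM NH4Cl, 0.2 mM crotonoyl-CoA, 0.4 mM NADH; enzyme-initiated. Absorbance at 340 nm read for 10 min at room temperature; IC50 = concentration giving 50% activity reduction.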

| SMILES | MIC (Streptococcus pneumoniae) | IC50 [1] | MIC (Staphylococcus aureus) | IC50 [2] | IC50 (K562) |
| --- | --- | --- | --- | --- | --- |
| Cc1c(Cc2c(Cl)cccc2Cl)c(=O)ccn1CCc1ccc(-c2c[nH]c(CNC(=O)Nc3ncc(S(C)(=O)=O)s3)n2)cc1 | 1 µg/mL (≈ 1.49 µM) | 310 nM | > 32 µg/mL | 9.4 nM | > 69000 nM |
| O=C([O-])COc1ccc(-c2cnc(CNC(=O)Nc3ncc(Sc4ccccn4)s3)[nH]2)cc1.[Na+] | > 32 µg/mL | > 32000 nM | – | 34 nM | – |
| Cc1c(Cc2c(Cl)cccc2Cl)c(=O)ccn1CCc1ccc(-c2c[nH]c(CNC(=O)Nc3ncc[nH]3)n2)cc1 | > 32 µg/mL | 930 nM | > 32 µg/mL | > 32000 nM | > 69000 nM |
| O=C(NCc1ncc(-c2ccccc2)[nH]1)Nc1ncc(Sc2ccccn2)s1 | 2 µg/mL (≈ 4.9 µM) | > 32000 nM | – | 42 nM | – |
| O=C(NCc1ncc(-c2ccc(Br)cc2)[nH]1)Nc1ncc(Sc2ccccn2)s1 | 0.25 µg/mL (≈ 0.513 µM) | > 32000 nM | – | 2.4 nM | – |
| Cc1c(Cc2c(Cl)cccc2Cl)c(=O)ccn1CCc1ccc(-c2c[nH]c(CNC(=O)Nc3ncc(Sc4ccccn4)s3)n2)cc1 | 2 µg/mL (≈ 2.85 µM) | 560 nM | > 32 µg/mL | 16 nM | > 69000 nM |
| CS(=O)(=O)c1ccc2nc(NC(=O)NCc3nc(-c4ccccc4)c[nH]3)sc2c1 | – | > 32000 nM | > 64 µg/mL | – | – |
| Cn1cc(CNC(=O)/C=C/c2cnc3c(c2)CCC(=O)N3)c2ccccc21 | > 32 µg/mL | 200 nM | 0.063 µg/mL (≈ 0.175 µM) | > 32000 nM | – |
| Cc1c(Cc2c(Cl)cccc2Cl)c(=O)ccn1CCc1ccc(-c2c[nH]c(CNC(=O)Nc3nc4ccc(S(C)(=O)=O)cc4s3)n2)cc1 | 0.5 µg/mL (≈ 0.693 µM) | 380 nM | > 32 µg/mL | 4.5 nM | > 69000 nM |
| O=C(NCc1ncc(-c2cccc(Br)c2)[nH]1)Nc1ncc(Sc2ccccn2)s1 | 16 µg/mL (≈ 32.8 µM) | > 32000 nM | – | 5.3 nM | – |
| Oc1cc(Cl)ccc1Oc1ccc(Cl)cc1Cl [TRICLOSAN] | – | 900 nM | 0.063 µg/mL (≈ 0.218 µM) | > 32000 nM | – |

Continued, in another order:

| MIC (Streptococcus pneumoniae) | IC50 [1] | MIC (Staphylococcus aureus) | IC50 [2] | SMILES | IC50 (K562) |
| --- | --- | --- | --- | --- | --- |
| > 32 µg/mL | 820 nM | > 32 µg/mL | 11000 nM | Cc1c(Cc2c(Cl)cccc2Cl)c(=O)ccn1Cc1ccc(-c2c[nH]c(CNC(=O)Nc3ncc(Br)s3)n2)cc1 | > 69000 nM |
| > 32 µg/mL | 290 nM | > 32 µg/mL | 9000 nM | Cc1c(Cc2c(Cl)cccc2Cl)c(=O)ccn1C/C=C/c1ccc(-c2c[nH]c(CNC(=O)Nc3ncc(Br)s3)n2)cc1 | > 69000 nM |
| > 32 µg/mL | 340 nM | > 32 µg/mL | 6600 nM | Cc1c(Cc2c(Cl)cccc2Cl)c(=O)ccn1CCCc1ccc(-c2c[nH]c(CNC(=O)Nc3ncc(Br)s3)n2)cc1 | > 69000 nM |
| 8 µg/mL (≈ 11.9 µM) | 570 nM | > 32 µg/mL | 29 nM | Cc1c(Cc2c(Cl)cccc2Cl)c(=O)ccn1CCc1ccc(-c2c[nH]c(CNC(=O)Nc3ncc(Br)s3)n2)cc1 | > 69000 nM |
| – | > 32000 nM | – | > 30000 nM | Cc1c(Cc2c(Cl)cccc2Cl)c(=O)ccn1/C=C/c1ccc(-c2c[nH]c(CNC(=O)Nc3ncc(Br)s3)n2)cc1 | > 69000 nM |
